Screening results (PubChem BioAssay)
The list is not random: actives were taken first. Their share in the collection is about 2%.
PfM18AAP inh: PfM18AAP inhibitors, malaria aminopeptidase, primary screen, biochemical, QFRET, recombinant enzyme; M18 aspartyl aminopeptidase (Plasmodium falciparum 3D7); H-Glu-NHMec fluorogenic cleavage; inhibition, % at 7.35 µM; 1.2% of 290,000 active; AID 1822, 2009;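 active means inhibition above the campaign mean inhibition over all tested compounds plus 3 SD, cut at about 28% in these data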;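 further: 0% = plate median of test compound wells and 100% = 2 mM ZnCl2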
TNF necrop inh: inhibitors of TNF-alpha triggered necroptosis, primary screen, cell-based, Jurkat FADD-/-, single concentration; Jurkat FADD-/- TNF necroptosis rescue, ATP luminescence, 24 h; 0 = TNF only, 100 = no-TNF cells; activation (protection from cell death), % at 10 µM; 0.068% of 220,000 active;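 active means activation, meaning protection from cell death, of at least 50% relative to plate controls; inactive means activation below 50%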;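 further: necroptosis triggered by 40 ng/mL TNF-alpha added together with compound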
Tb hexokinase: Trypanosoma brucei hexokinase 1 inhibitors, primary screen, biochemical, G6PDH-coupled NADH absorbance, MLSCN library | hexokinase 1 [Trypanosoma brucei] | recombinant TbHK1, G6PDH-coupled NADH A340 | inhibition, % at 10 µM | 0.11% of 220,000 active | AID 1430, 2008;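 active means inhibition of 50% or more in the single-dose primary screen; inactive means inhibition below 50%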
zVAD death inh: inhibitors of zVAD-triggered necroptosis, primary screen, L929 cells; L929 zVAD necroptosis rescue, ATP luminescence, 24 h; with zVAD 60 µM; viability rescue, % at 10 µM; 0.38% of 220,000 active;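 active means activation, scaled between plate controls, above about 75%, limit read from the data; inactive means activation under that limit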;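 further: 0% = zVAD with DMSO and 100% = DMSO alone without zVAD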
RBBP9 inhibitor: human RBBP9 inhibitors, primary screen, biochemical, fluorescence polarization, FP-Rh probe, HTS. Serine hydrolase RBBP9 (Homo sapiens), O75884. 0.2% of 220,000 active. AID 1515, 2009. recombinant RBBP9. inhibition, % at 7.94 µM;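 active means inhibition above the campaign mean of all tested compounds plus 3 SD, cut at about 14% in these data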;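 further: plate controls were DMSO wells with RBBP9 for no effect and wells lacking RBBP9 protein for full effect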
Target sequence (O75884 whole entry, looked up): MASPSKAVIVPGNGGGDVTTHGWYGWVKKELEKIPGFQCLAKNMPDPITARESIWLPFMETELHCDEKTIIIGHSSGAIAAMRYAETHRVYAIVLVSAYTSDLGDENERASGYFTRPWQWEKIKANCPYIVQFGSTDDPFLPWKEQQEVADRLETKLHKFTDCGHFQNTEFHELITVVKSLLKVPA
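Test system: recombinant human RBBP9; Timing: 30 min then 45 min, 25 °C; Detection: fluorescence polarization; Control set: RBBP9 with DMSO as uninhibited control, no-protein wells as full inhibition; Compound dosing: one concentration, 7.94 µM nominal, 0.794% DMSO; Probe or stimulus: FP-Rh activity-based probe, 375 nM before mixing.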
Lipid droplet: inhibitors of hepatocyte lipid droplet formation, primary screen, imaging, high-throughput imaging, BODIPY stain | 0.4% of 240,000 active | inhibition, % at 6.5 µM | AML12 mouse hepatocytes, oleate lipid droplets;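 active means lipid droplet intensity inhibited by at least 50%, with more than 500 cells counted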
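Material: mouse AML12 hepatocyte cell line, fixed after treatment; Timing: compound with oleate, overnight; Technique: high-content imaging of BODIPY-stained droplets and DAPI nuclei; Probe or stimulus: oleate, 100 µM final; Dosing: compound at 6.5 µM only.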
Hep lipid conf: hepatocyte lipid droplet accumulation inhibitors, confirmation, imaging, AML12 mouse hepatocytes, single concentration, high-content; shares compounds with Lipid droplet; BODIPY lipid droplet imaging; droplets induced with 100 µM oleic acid; inhibition, % at 5.2 µM; 65% of 870 active;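 active means inhibition of lipid droplet metric at least 50%, with more than 300 cells in each of four replicates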;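 further: plate controls were DMSO with oleic acid for no effect and 5 µM Triacsin-C for full effect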
AML12 cytotox: AML12 hepatocyte cytotoxicity, counter-screen for hepatic lipid droplet formation project, imaging, DAPI nuclear morphology imaging; z-score at 5 µM; 3% of 870 active; shares compounds with Lipid droplet; AML12 mouse hepatocytes; stronger effect = higher value; cells fed 100 µM oleate overnight; AID 463200, 2010; in the data active means z-score above about 6.3;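 further: compound exposure lasted overnight at 37 °C before fixation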
AML12 tox ATP: AML12 hepatocyte cytotoxicity, confirmation, cytotoxicity control for hepatic lipid droplet formation project, cell-based, single concentration; shares compounds with Lipid droplet; AML12 mouse hepatocyte viability, ATP luminescence; cells loaded with 100 µM oleic acid; cytotoxicity, % at 50 µM; 530 tested, under 10 active; AID 463219, 2010;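 active means cytotoxicity above 50% in each of four replicates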;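 further: compound exposure lasted overnight at 37 °C before the ATP read; 0% = DMSO-treated cells and 100% = wells with no cells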
The depositor's hits bear a star.

What do the screens show for `O=C(NCc1ccco1)c1ccc(Cn2c(=O)c3ccccc3n(Cc3ccc(Cl)cc3)c2=O)cc1`?
PfM18AAP inh: -7; TNF necrop inh: -1; Tb hexokinase: 25; zVAD death inh: 1; RBBP9 inhibitor: -7; Lipid droplet: 56*; Hep lipid conf: 48; AML12 cytotox: -0.48

Results for O=C(COc1ccc2ccccc2c1Br)Nc1ncn[nH]1 ?
PfM18AAP inh: 9; TNF necrop inh: 1; Tb hexokinase: -4; zVAD death inh: 0; RBBP9 inhibitor: -15

What do the screens show for `O=C(Cc1ccc([N+](=O)[O-])cc1)N1N=C(c2ccncc2)CC1(O)C(F)(F)F` (stereo unspecified)?
PfM18AAP inh: -1; TNF necrop inh: 0; Tb hexokinase: 4; zVAD death inh: 1; RBBP9 inhibitor: -3; Lipid droplet: -8

Results for CCC(C(=O)NCc1ccccc1OC)c1ccccc1 (stereo unspecified) ?
PfM18AAP inh: 1; TNF necrop inh: 0; Tb hexokinase: -3; zVAD death inh: 2; RBBP9 inhibitor: 0; Lipid droplet: -37

How did C=C(C)C(=O)Oc1ccc(N2C(=O)[C@@H]3C4C=CC(C4)[C@@H]3C2=O)cc1 do in these assays?
PfM18AAP inh: -8; Lipid droplet: 27

How did CCN(CC)c1ccc(NC(=O)CCc2nnc3ccc(N4CCCC4)nn23)c(C)c1 do in these assays?
PfM18AAP inh: 25; Lipid droplet: 72*; Hep lipid conf: 98*; AML12 cytotox: -0.66; AML12 tox ATP: 13

Results for Cc1ccc(S(=O)(=O)N2CCOCC2)cc1NC(=O)CNCC1CCCCC1 ?
PfM18AAP inh: -2; TNF necrop inh: 2; Tb hexokinase: 3; zVAD death inh: -1; RBBP9 inhibitor: -10; Lipid droplet: 18

What do the screens show for `COc1cccc(-c2cn(-c3cccc(C(F)(F)F)c3)c(=S)[nH]2)c1`?
PfM18AAP inh: 22; Lipid droplet: 59*; Hep lipid conf: 2; AML12 cytotox: 0.35

How did Cc1ccc(C(=O)NCCCNC(=O)c2ccc(C)nc2)cc1 do in these assays?
PfM18AAP inh: -1; Lipid droplet: -7

Results for CCOc1cc(Br)c(CC(=O)NC2CCCCCC2)cc1OCC ?
PfM18AAP inh: 2; Lipid droplet: 116*; Hep lipid conf: 108*; AML12 cytotox: 0.016; AML12 tox ATP: 9

Results for COc1ccc(-c2c/c(=N\c3nc(-c4ccccc4)c(C)s3)c3ccccc3o2)cc1O ?
PfM18AAP inh: 14; TNF necrop inh: -17; Tb hexokinase: -37; zVAD death inh: 0; RBBP9 inhibitor: 2; Lipid droplet: 58*; Hep lipid conf: -20; AML12 cytotox: 23*

How did FC(F)Oc1ccc(-c2csc(NNC3=NCCCCC3)n2)cc1 do in these assays?
PfM18AAP inh: 13; TNF necrop inh: -4; Tb hexokinase: 2; zVAD death inh: -1; RBBP9 inhibitor: -3; Lipid droplet: 95*; Hep lipid conf: 115*; AML12 cytotox: 0.88; AML12 tox ATP: 25

Results for CS(=O)(=O)N(Cc1ccc(Cl)cc1)c1ccc(C(=O)N/N=C/c2cc3ccccc3nc2Cl)cc1 ?
PfM18AAP inh: -4; TNF necrop inh: 4; Tb hexokinase: -30; zVAD death inh: 3; RBBP9 inhibitor: -5; Lipid droplet: 64*; Hep lipid conf: 106*; AML12 cytotox: -0.46; AML12 tox ATP: 1
